Published values of several laboratories.
Target: Tyrosine-protein kinase Blk (BLK, Homo sapiens, UniProt P51451)

Compound | assay | setting | remaining binding [%]
O=C(c1ccc(Nc2ncc(Cl)c(-c3ccc(Cl)s3)n2)cc1)N1CCC(N2CCCC2)CC1 | binding, competition with immobilised ligand | 1 µM | 100
COc1cnc(Nc2cccc(S(N)(=O)=O)c2)nc1N1CCN(c2ccccc2)C(=O)C1 | binding, competition with immobilised ligand | 1 µM | 100
Nc1ncc2c(n1)-c1c([nH]c3ccc(C#CC4CC4)cc13)CCCC2 | binding, competition with immobilised ligand | 1 µM | 100
COc1ccnn2ncc(-c3ccnc(N(C)C)n3)c12 | binding | 1 µM | 100
Nc1cnc(N2CCc3cc(S(=O)(=O)Nc4c(F)cc(Cl)cc4F)cc(N4CCCC4=O)c32)nc1 | cell-free assay, competition with immobilised ligand | 1 µM | 100
C[C@H]1CCN(c2nccc(-c3cnn4ncccc34)n2)C1 | binding | 1 µM | 100
Cc1cnc(Nc2ccc(C(=O)N3CCC(N4CCCC4)CC3)cc2)nc1-c1cc2ccccc2s1 | binding, competition with immobilised ligand | 1 µM | 74
F[C@@H]1CCN(c2nccc(-c3cnn4ncccc34)n2)C1 | binding | 1 µM | 100
C[C@@H](c1ccc(-n2cnc3c(N)ncnc32)cc1)N1CCc2nn(C)c(Cc3ccccc3)c2C1=O | binding, competition with immobilised ligand | 0.1 µM | 89
N[C@@H]1CCN(c2nccc(-c3cnn4ncccc34)n2)C1 | binding | 1 µM | 97
O=C(Nc1c[nH]nc1C(=O)NC1CCNCC1)c1cc(F)cc(F)c1 | binding, competition with immobilised ligand | 1 µM | 83
CC1CCCN1c1nccc(-c2cnn3ncccc23)n1 (stereo not shown) | binding | 1 µM | 100
CN([C@@H]1CCc2c(CC(=O)O)c3cc(S(C)(=O)=O)ccc3n2C1)S(=O)(=O)c1ccc(F)cc1 | cell-free assay, competition with immobilised ligand | 1 µM | 99
CN(C)c1nccc(-c2cnn3ncccc23)n1 | binding | 1 µM | 100
Cc1nc(C2CCN(C(=O)c3ccc(OC(F)(F)F)cc3N)CC2)c2ncc(N3CCN(C)CC3)cc2n1 | cell-free assay, competition with immobilised ligand | 1 µM | 97
CCN1CCN(Cc2ccc(C(=O)Nc3ccc(C)c(Oc4ccc5c(c4)CC(=O)N5)c3)cc2C(F)(F)F)CC1 | binding, competition with immobilised ligand | 1 µM | 93
COc1ccc2c(c1)O[C@H](c1ccc(OC)c(OC)c1)C[C@@H]2NC(=O)C1(c2ccc3c(c2)OC(F)(F)O3)CC1 | cell-free assay, competition with immobilised ligand | 1 µM | 100
CNC(=O)[C@@H]1CC[C@@H](n2c(-c3ccc4cnccc4c3)nc3ccc(C(=O)NCc4cccc(C(N)=O)c4)cc32)C1 | binding, competition with immobilised ligand | 1 µM | 91
Cn1nc(C(F)(F)F)cc1-c1cnc(N2CCc3cc(S(=O)(=O)Nc4c(F)cc(Cl)cc4F)cc(N4CCCC4=O)c32)nc1 | cell-free assay, competition with immobilised ligand | 1 µM | 100
O=C(NCCCN1CCOCC1)c1ccc(Nc2ncc(Cl)c(-c3ccc(Cl)s3)n2)cc1 | binding, competition with immobilised ligand | 1 µM | 100
CO[C@@H](C)c1c(Nc2ccc([C@H](N(C)C(=O)C3CCS(=O)(=O)CC3)C(F)(F)F)cc2)cnc2cc(Cl)nn12 | cell-free assay, competition with immobilised ligand | 1 µM | 87
CN(CCCC(F)(F)F)c1nccc(-c2cnn3ncccc23)n1 | binding | 1 µM | 91
